Active and inactive are the calls of the source. No cut-off for these calls is given here.
Columns and labels:
[1] = tested on: Heterodera zeae; test: Nematicidal activity against Heterodera zeae infective stage larvae assessed as nematode mortality at 0.25% under light conditions measured 48 hr post dose by stereoscopic microscopy; format: functional
How it was run: (§1)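 Freshly hatched H. zeae second-stage juveniles, 100 per Petri plate, three replicates. Samples in MeOH, DMSO or water were tested in glass cavity blocks; petroleum ether samples were dried onto the block and larvae transferred on agar pieces. Percentages are dilutions of 30 mg/mL stocks (extracts/fractions) or 1 mg/mL stocks (pure compounds). Incubated at 28 ± 2 °C in light or dark box; mortality averaged over three replicates.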

[2] = tested on: Heterodera zeae; test: Nematicidal activity against Heterodera zeae infective stage larvae assessed as nematode mortality at 0.125% under light conditions measured 5 to 60 min post dose by stereoscopic microscopy; format: functional, organism-based
How it was run: (§2)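 H. zeae freshly hatched second-stage juveniles, 100 per plate, three replicates, at 28 ± 2 °C under light or in a dark box. Dilutions are % of a stock: 30 mg/mL for extracts/fractions, 1 mg/mL for pure compounds. Methanol-, DMSO- or water-soluble samples were tested in glass cavity blocks. Petroleum ether-soluble samples were air-dried in the block and covered with agar pieces bearing cultured larvae. Mortality was followed over 5–60 min; each value is the mean of three experiments.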

[3] = tested on: Heterodera zeae; test: Nematicidal activity against Heterodera zeae infective stage larvae assessed as nematode mortality at 1% under light conditions measured 24 hr post dose by stereoscopic microscopy; format: functional; how it was run: as §1
[4] = tested on: Heterodera zeae; test: Nematicidal activity against Heterodera zeae infective stage larvae assessed as nematode mortality at 0.125% under dark conditions measured 24 hr post dose by stereoscopic microscopy; format: functional; how it was run: as §1
[5] = tested on: Heterodera zeae; test: Nematicidal activity against Heterodera zeae infective stage larvae assessed as nematode mortality at 1% under dark conditions measured 72 hr post dose by stereoscopic microscopy; format: functional; how it was run: as §1
[6] = tested on: Heterodera zeae; test: Nematicidal activity against Heterodera zeae infective stage larvae assessed as nematode mortality at 0.125% under light conditions measured 72 hr post dose by stereoscopic microscopy; format: functional; how it was run: as §1
[7] = tested on: Heterodera zeae; test: Nematicidal activity against Heterodera zeae infective stage larvae assessed as nematode mortality at 0.5% under light conditions measured 5 to 60 min post dose by stereoscopic microscopy; format: functional, organism-based; how it was run: as §2
[8] = tested on: Heterodera zeae; test: Nematicidal activity against Heterodera zeae infective stage larvae assessed as nematode mortality at 5% under dark conditions measured 5 to 60 min post dose by stereoscopic microscopy; format: functional, organism-based; how it was run: as §2
[9] = tested on: Heterodera zeae; test: Nematicidal activity against Heterodera zeae infective stage larvae assessed as nematode mortality at 0.25% under dark conditions measured 72 hr post dose by stereoscopic microscopy; format: functional; how it was run: as §1
[10] = tested on: Heterodera zeae; test: Nematicidal activity against Heterodera zeae infective stage larvae assessed as nematode mortality at 0.125% under dark conditions measured 48 hr post dose by stereoscopic microscopy; format: functional; how it was run: as §1
[11] = tested on: Heterodera zeae; test: Nematicidal activity against Heterodera zeae infective stage larvae assessed as nematode mortality at 1% under light conditions measured 72 hr post dose by stereoscopic microscopy; format: functional; how it was run: as §1
[12] = tested on: Heterodera zeae; test: Nematicidal activity against Heterodera zeae infective stage larvae assessed as nematode mortality at 5% under light conditions measured 5 to 60 min post dose by stereoscopic microscopy; format: functional, organism-based; how it was run: as §2
[13] = tested on: Heterodera zeae; test: Nematicidal activity against Heterodera zeae infective stage larvae assessed as nematode mortality at 1% under dark conditions measured 48 hr post dose by stereoscopic microscopy; format: functional; how it was run: as §1
[14] = tested on: Heterodera zeae; test: Nematicidal activity against Heterodera zeae infective stage larvae assessed as nematode mortality at 0.25% under dark conditions measured 5 to 60 min post dose by stereoscopic microscopy; format: functional, organism-based; how it was run: as §2
[15] = tested on: Heterodera zeae; test: Nematicidal activity against Heterodera zeae infective stage larvae assessed as nematode mortality at 0.5% under light conditions measured 24 hr post dose by stereoscopic microscopy; format: functional; how it was run: as §1
[16] = tested on: Heterodera zeae; test: Nematicidal activity against Heterodera zeae infective stage larvae assessed as nematode mortality at 1% under light conditions measured 48 hr post dose by stereoscopic microscopy; format: functional; how it was run: as §1
[17] = tested on: Heterodera zeae; test: Nematicidal activity against Heterodera zeae infective stage larvae assessed as nematode mortality at 0.25% under dark conditions measured 24 hr post dose by stereoscopic microscopy; format: functional; how it was run: as §1
[18] = tested on: Heterodera zeae; test: Nematicidal activity against Heterodera zeae infective stage larvae assessed as nematode mortality at 0.125% under light conditions measured 24 hr post dose by stereoscopic microscopy; format: functional; how it was run: as §1
[19] = tested on: Heterodera zeae; test: Nematicidal activity against Heterodera zeae infective stage larvae assessed as nematode mortality at 0.5% under dark conditions measured 24 hr post dose by stereoscopic microscopy; format: functional; how it was run: as §1
[20] = tested on: Heterodera zeae; test: Nematicidal activity against Heterodera zeae infective stage larvae assessed as nematode mortality at 0.25% under light conditions measured 5 to 60 min post dose by stereoscopic microscopy; format: functional, organism-based; how it was run: as §2
[21] = tested on: Heterodera zeae; test: Nematicidal activity against Heterodera zeae infective stage larvae assessed as nematode mortality at 0.5% under dark conditions measured 48 hr post dose by stereoscopic microscopy; format: functional; how it was run: as §1
[22] = tested on: Heterodera zeae; test: Nematicidal activity against Heterodera zeae infective stage larvae assessed as nematode mortality at 2% under light conditions measured 5 to 60 min post dose by stereoscopic microscopy; format: functional, organism-based; how it was run: as §2
[23] = tested on: Heterodera zeae; test: Nematicidal activity against Heterodera zeae infective stage larvae assessed as nematode mortality at 0.125% under light conditions measured 48 hr post dose by stereoscopic microscopy; format: functional; how it was run: as §1
[24] = tested on: Heterodera zeae; test: Nematicidal activity against Heterodera zeae infective stage larvae assessed as nematode mortality at 0.25% under light conditions measured 24 hr post dose by stereoscopic microscopy; format: functional; how it was run: as §1
[25] = tested on: Heterodera zeae; test: Nematicidal activity against Heterodera zeae infective stage larvae assessed as nematode mortality at 2% under dark conditions measured 5 to 60 min post dose by stereoscopic microscopy; format: functional, organism-based; how it was run: as §2
[26] = tested on: Heterodera zeae; test: Nematicidal activity against Heterodera zeae infective stage larvae assessed as nematode mortality at 1% under light conditions measured 5 to 60 min post dose by stereoscopic microscopy; format: functional, organism-based; how it was run: as §2
[27] = tested on: Heterodera zeae; test: Nematicidal activity against Heterodera zeae infective stage larvae assessed as nematode mortality at 0.125% under dark conditions measured 5 to 60 min post dose by stereoscopic microscopy; format: functional, organism-based; how it was run: as §2
[28] = tested on: Heterodera zeae; test: Nematicidal activity against Heterodera zeae infective stage larvae assessed as nematode mortality at 0.5% under dark conditions measured 72 hr post dose by stereoscopic microscopy; format: functional; how it was run: as §1
[29] = tested on: Heterodera zeae; test: Nematicidal activity against Heterodera zeae infective stage larvae assessed as nematode mortality at 0.125% under dark conditions measured 72 hr post dose by stereoscopic microscopy; format: functional; how it was run: as §1
[30] = tested on: Heterodera zeae; test: Nematicidal activity against Heterodera zeae infective stage larvae assessed as nematode mortality at 0.5% under light conditions measured 48 hr post dose by stereoscopic microscopy; format: functional; how it was run: as §1
[31] = tested on: Heterodera zeae; test: Nematicidal activity against Heterodera zeae infective stage larvae assessed as nematode mortality at 0.5% under light conditions measured 72 hr post dose by stereoscopic microscopy; format: functional; how it was run: as §1
[32] = tested on: Heterodera zeae; test: Nematicidal activity against Heterodera zeae infective stage larvae assessed as nematode mortality at 1% under dark conditions measured 24 hr post dose by stereoscopic microscopy; format: functional; how it was run: as §1
[33] = tested on: Heterodera zeae; test: Nematicidal activity against Heterodera zeae infective stage larvae assessed as nematode mortality at 0.25% under light conditions measured 72 hr post dose by stereoscopic microscopy; format: functional; how it was run: as §1
[34] = tested on: Heterodera zeae; test: Nematicidal activity against Heterodera zeae infective stage larvae assessed as nematode mortality at 1% under dark conditions measured 5 to 60 min post dose by stereoscopic microscopy; format: functional, organism-based; how it was run: as §2
[35] = tested on: Heterodera zeae; test: Nematicidal activity against Heterodera zeae infective stage larvae assessed as nematode mortality at 0.25% under dark conditions measured 48 hr post dose by stereoscopic microscopy; format: functional; how it was run: as §1
[36] = tested on: Heterodera zeae; test: Nematicidal activity against Heterodera zeae infective stage larvae assessed as nematode mortality at 0.5% under dark conditions measured 5 to 60 min post dose by stereoscopic microscopy; format: functional, organism-based; how it was run: as §2

In the case of `CCCCCCCCCCCCCCCC(=O)O` [PALMITIC ACID], the mortality [1] is reported as 10%, the Activity [2] is reported as “inactive” and the mortality [3] is reported as 0%. It also gave a mortality [4] of 0%, a mortality [5] of 80% and a mortality [6] of 0%. The Activity [7] was “inactive”, the Activity [8] was “inactive” and the mortality [9] was 70%. The mortality [10] was 0%, the mortality [11] was 80% and the Activity [12] was “inactive”. The mortality [13] was 80%, the Activity [14] was “inactive” and the mortality [15] was 0%. The mortality [16] was 70%, the mortality [17] was 0% and the mortality [18] was 0%. For the same compound, the mortality [19] was 0%, the Activity [20] was “inactive” and the mortality [21] was 50%. For the same compound, the Activity [22] was “inactive”, the mortality [23] was 0% and the mortality [24] was 0%. The Activity [25] was “inactive”, the Activity [26] was “inactive” and the Activity [27] was “inactive”. The mortality [28] was 70%, the mortality [29] was 50% and the mortality [30] was 50%. It also gave a mortality [31] of 70%, a mortality [32] of 80% and a mortality [33] of 50%. The Activity [34] was “inactive”, the mortality [35] was 20% and the Activity [36] was “inactive”.

For `O=c1c(O)c(-c2ccc(O)c(O)c2)oc2cc(O)cc(O)c12` [QUERCETIN], the mortality [1] was 50%, the Activity [2] was “inactive” and the mortality [3] was 50%. The mortality [4] was 40%, the mortality [5] was 70% and the mortality [6] was 80%. The Activity [7] was “inactive”, the Activity [8] was “inactive” and the mortality [9] was 50%. The mortality [10] was 40%, the mortality [11] was 70% and the Activity [12] was “inactive”. For the same compound, the mortality [13] was 70%, the Activity [14] was “inactive” and the mortality [15] was 50%. It also gave a mortality [16] of 50%, a mortality [17] of 40% and a mortality [18] of 40%. For the same compound, the mortality [19] was 40%, the Activity [20] was “inactive” and the mortality [21] was 50%. For the same compound, the Activity [22] was “inactive”, the mortality [23] was 50% and the mortality [24] was 40%. The Activity [25] was “inactive”, the Activity [26] was “inactive” and the Activity [27] was “inactive”. For the same compound, the mortality [28] was 70%, the mortality [29] was 40% and the mortality [30] was 50%. It also gave a mortality [31] of 80%, a mortality [32] of 50% and a mortality [33] of 70%. For the same compound, the Activity [34] was “inactive”, the mortality [35] was 50% and the Activity [36] was “inactive”.

Source: ChEMBL document CHEMBL3046615, “Isolation of nematicidal compounds from Tagetes patula L. yellow flowers: structure-activity relationship studies against cyst nematode Heterodera zeae infective stage larvae” (2011)
